Source: ChEMBL document CHEMBL1132429, “Design and synthesis of lipophilic phosphoramidate d4T-MP prodrugs expressing high potency against HIV in cell culture: structural determinants for in vitro activity and QSAR” (J Med Chem, 1999)

How the values were obtained:
CCRF-CEM = assay: Cytostatic concentration required to inhibit CEM/0 cells proliferation by 50%; format: functional; details: Homo sapiens
[1] = Partition coefficient (logD7.0); format: physicochemical; details: octanol/water, pH 7
Method in brief: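 Compound (2 μmol) was dissolved in 1-octanol (10 mL) and read by UV at 265 nm. Equal volumes of this solution and pH 7.0 phosphate buffer were stirred 5 min at 25 °C, then allowed to separate for 5 min. Octanol-phase absorbance at 265 nm was divided by that of the original octanol solution. Each experiment was done at least in triplicate.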

[2] = test system: Human immunodeficiency virus 2; assay: Concentration required to protect CEM/0 cells against the cytopathicity of HIV-2 by 50%; details: Human immunodeficiency virus 2, CCRF-CEM
[3] = test system: Human immunodeficiency virus 1; assay: Ratio CC50/EC50 for HIV-1 in CEM/0 cells; format: functional
[4] = test system: Human immunodeficiency virus 2; assay: Concentration required to protect CEM/TK cells against the cytopathicity of HIV-2 by 50%; details: Human immunodeficiency virus 2, CEM-TK(-)
[5] = test system: Human immunodeficiency virus 1; assay: Concentration required to protect CEM/0 cells against the cytopathicity of HIV-1 by 50%; format: functional, organism-based; details: Human immunodeficiency virus 1, CCRF-CEM
Method in brief: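 CEM/0 or CEM/TK⁻ cells at 250,000 cells/mL were infected with HIV-1 (~20 CCID₅₀/mL) or HIV-2 (~100 CCID₅₀/mL). Cells were mixed with an equal volume of diluted compound and incubated 4 days at 37 °C, then scored for giant cell formation. EC₅₀ is the concentration (μM) giving 50% inhibition of HIV-induced cytopathicity. Values are the mean of 2–4 independent experiments.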

Structure (SMILES)	logD [1]	EC50 [2]	EC50 [4]	EC50 [5]	CC50 (CCRF-CEM)	Selectivity index [3]
COC(=O)C(C)NP(=O)(OC[C@@H]1C=C[C@H](n2cc(C)c(=O)[nH]c2=O)O1)Oc1ccccc1 (stereo partly specified)	1.04	75 nM	75 nM	75 nM	> 100000 nM	>1333
COC(=O)C(C)NP(=O)(OC[C@@H]1C=C[C@H](n2cc(C)c(=O)[nH]c2=O)O1)Oc1ccc(OC)cc1 (stereo partly specified)	1.09	53 nM	47 nM	57 nM	35000 nM	614
COC(=O)C(C)NP(=O)(OC[C@@H]1C=C[C@H](n2cc(C)c(=O)[nH]c2=O)O1)Oc1cccc(F)c1 (stereo partly specified)	1.08	35 nM	65 nM	18 nM	30000 nM	1667
COC(=O)C(C)NP(=O)(OC[C@@H]1C=C[C@H](n2cc(C)c(=O)[nH]c2=O)O1)Oc1ccc(C(F)(F)F)cc1 (stereo partly specified)	1.77	10 nM	18 nM	10 nM	13000 nM	1300
COC(=O)C(C)NP(=O)(OC[C@@H]1C=C[C@H](n2cc(C)c(=O)[nH]c2=O)O1)Oc1ccc([N+](=O)[O-])cc1 (stereo partly specified)	0.9	190 nM	90 nM	130 nM	73000 nM	562
COC(=O)C(C)NP(=O)(OC[C@@H]1C=C[C@H](n2cc(C)c(=O)[nH]c2=O)O1)Oc1cccc(Cl)c1 (stereo partly specified)	1.42	57 nM	40 nM	25 nM	26000 nM	1040
COC(=O)C(C)NP(=O)(OC[C@@H]1C=C[C@H](n2cc(C)c(=O)[nH]c2=O)O1)Oc1ccc(F)cc1 (stereo partly specified)	1.1	60 nM	22 nM	53 nM	26000 nM	490
COC(=O)C(C)NP(=O)(OC[C@@H]1C=C[C@H](n2cc(C)c(=O)[nH]c2=O)O1)Oc1ccc(Cl)cc1 (stereo partly specified)	1.43	7 nM	6 nM	5 nM	11000 nM	2200
COC(=O)C(C)NP(=O)(OC[C@@H]1C=C[C@H](n2cc(C)c(=O)[nH]c2=O)O1)Oc1ccc(C#N)cc1 (stereo partly specified)	0.91	130 nM	90 nM	150 nM	60000 nM	400
COC(=O)C(C)NP(=O)(OC[C@@H]1C=C[C@H](n2cc(C)c(=O)[nH]c2=O)O1)Oc1ccc(C(C)=O)cc1 (stereo partly specified)	0.9	100 nM	50 nM	110 nM	40000 nM	363
COC(=O)C(C)NP(=O)(OC[C@@H]1C=C[C@H](n2cc(C)c(=O)[nH]c2=O)O1)Oc1ccc(OC(F)(F)F)cc1 (stereo partly specified)	1.86	30 nM	30 nM	14 nM	34000 nM	2429
COC(=O)C(C)NP(=O)(OC[C@@H]1C=C[C@H](n2cc(C)c(=O)[nH]c2=O)O1)Oc1cccc(C(C)=O)c1 (stereo partly specified)	0.92	90 nM	45 nM	80 nM	50000 nM	625
COC(=O)C(C)NP(=O)(OC[C@@H]1C=C[C@H](n2cc(C)c(=O)[nH]c2=O)O1)Oc1ccc(C)cc1 (stereo partly specified)	1.19	50 nM	25 nM	40 nM	34000 nM	850
COC(=O)C(C)NP(=O)(OC[C@@H]1C=C[C@H](n2cc(C)c(=O)[nH]c2=O)O1)Oc1ccc(Br)cc1 (stereo partly specified) [STAMPIDINE]	1.6	16 nM	18 nM	9 nM	17000 nM	1889
Cc1cn([C@H]2C=C[C@@H](CO)O2)c(=O)[nH]c1=O [STAVUDINE]	-0.59	770 nM	33000 nM	651 nM		267

Now from value to compound, other results behind:

logD [1]	EC50 [2]	EC50 [4]	EC50 [5]	Structure (SMILES)	CC50 (CCRF-CEM)	Selectivity index [3]
1.64	16 nM	14 nM	15 nM	COC(=O)C(C)NP(=O)(OC[C@@H]1C=C[C@H](n2cc(C)c(=O)[nH]c2=O)O1)Oc1cccc(Br)c1 (stereo partly specified)	13000 nM	867
1.78	7 nM	16 nM	8 nM	COC(=O)C(C)NP(=O)(OC[C@@H]1C=C[C@H](n2cc(C)c(=O)[nH]c2=O)O1)Oc1cccc(I)c1 (stereo partly specified)	25000 nM	3125
1.93	15 nM	29 nM	13 nM	COC(=O)C(C)NP(=O)(OC[C@@H]1C=C[C@H](n2cc(C)c(=O)[nH]c2=O)O1)Oc1ccc(I)cc1 (stereo partly specified)	15000 nM	1154
2.15	30 nM	30 nM	16 nM	COC(=O)C(C)NP(=O)(OC[C@@H]1C=C[C@H](n2cc(C)c(=O)[nH]c2=O)O1)Oc1ccc(Cl)c(Cl)c1 (stereo partly specified)	21000 nM	1313
1.01	22 nM	25 nM	25 nM	COC(=O)c1ccc(OP(=O)(NC(C)C(=O)OC)OC[C@@H]2C=C[C@H](n3cc(C)c(=O)[nH]c3=O)O2)cc1 (stereo partly specified)	31000 nM	1240
1.37	29 nM	65 nM	18 nM	COC(=O)C(C)NP(=O)(OC[C@@H]1C=C[C@H](n2cc(C)c(=O)[nH]c2=O)O1)Oc1ccccc1Cl (stereo partly specified)	47000 nM	2611
1.57	13 nM	5.4 nM	13 nM	COC(=O)C(C)NP(=O)(OC[C@@H]1C=C[C@H](n2cc(C)c(=O)[nH]c2=O)O1)Oc1cccc(C(F)(F)F)c1 (stereo partly specified)	14000 nM	1077
